In ChEMBL document CHEMBL4513216, “Probing the Open Global Health Chemical Diversity Library for Multistage-Active Starting Points for Next-Generation Antimalarials” (ACS Infect Dis, 2020):

Assay: Toxicity liver stage against HepG2, at 10uM
Type: cell-based
Parameters: test concentration 10 uM, cell line HepG2-A16-CD81EGFP
Details: human, HepG2-A16-CD81EGFP cells; read-out: INHIBITION
In short: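 Uninfected HepG2-A16-CD81EGFP cells, 3 × 10^3 per well, 1536-well, plated on prespotted compound at 10 μM final, parasite-free screening media added to match infected plates; puromycin 10 μM positive, DMSO 0.5% negative; run in parallel with 48 h PbLuc assay at 37 °C, 5% CO2; viability by CellTiter-Glo luminescence, normalized to controls.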

First: CSc1ccc(C(=O)C2CCCN(C(=O)CCCn3cncn3)C2)cc1 (stereo not given)
Second: CSc1ccc(C(=O)C2CCCN(C(=O)CCn3cncn3)C2)cc1 (stereo not given)
The cytotoxicity at 10 µM of the first is higher: 6.26% for the first, -12.2% for the second.

First: N#Cc1ccc(CN2C[C@@H]3OCC(=O)N[C@@H]3C2)cc1
Second: NC(=O)c1ccc(CN2CCCC(N3CCCCCC3)C2)cc1 (stereo not given)
The cytotoxicity at 10 µM of the first is higher: -3.01% for the first, -6.46% for the second.

Going from CCOC(=O)COC1CCN(C(C)=O)CC(=O)N(C)c2ccccc21 (stereo not given) to CCOC(=O)C1CCN(C(=O)Cn2ccc3cc(Br)ccc32)CC1, the cytotoxicity at 10 µM falls from 7.45% to -8.23%.

First: COCCNC(=O)c1cc(-n2cccc2)ccc1Cl
Second: Cc1ccccc1C(C(=O)NCCn1cccc1)N(C)C (stereo not given)
The cytotoxicity at 10 µM of the first is lower: -3.45% for the first, 7.62% for the second.

Going from CC(C)[C@H](NC(=O)N1CCN(c2ccc(Cl)cc2)CC1)C(=O)NC1CC1 to CC(C)N1CCOC(CC(=O)N2CCCN(c3ccc(F)cc3)CC2)C1 (stereo not given), the cytotoxicity at 10 µM rises from -7.39% to -4.66%.

First: CC(=O)Nc1cccc2c1ccn2CC(=O)NC(C)C
Second: COCCn1c(C(=O)NCC(C)C(=O)O)cc2ccccc21 (stereo not given)
The cytotoxicity at 10 µM of the first is lower: -7.79% for the first, 2.64% for the second.

Going from CCCS(=O)(=O)c1ccc(N2CCN(c3ccccn3)CC2)nn1 to N#Cc1cccc(N2CCC(CO)(CCCc3ccccc3)CC2)n1, the cytotoxicity at 10 µM rises from -82.5% to -45.7%.

First: Cc1cccc(CN2C(=O)CCC23CCN(Cc2ccoc2)CC3)n1
Second: O=C(O)c1ccccc1-c1ccc(CN2CCOCC2)cn1
The cytotoxicity at 10 µM of the first is higher: 2.82% for the first, -1.1% for the second.

Compared with CCN1C(=O)[C@]2(CC[C@@H]3CN(C(=O)Nc4ccc(F)cc4)C[C@@H]32)N=C1C, CC[C@@]1(O)CCN(C(=O)CCNC(=O)c2ccc(F)cc2)C[C@H]1O is lower in cytotoxicity at 10 µM: 3.22% for the first, 0.0652% for the second.

Compared with O=C1CC(c2cccnc2)c2c(c(C(=O)O)cn2-c2ccccc2)N1 (stereo not given), O=C(O)c1ccccc1-c1cnc(Cn2c(=O)cc[nH]c2=O)s1 is lower in cytotoxicity at 10 µM: 9.92% for the first, 2.95% for the second.

Compared with COC(=O)CNC(=O)CSCc1nc(O)c2c(C)c(C)sc2n1, Cc1cc(SC(C)(C)C)ccc1NC(=O)CNC(N)=O is higher in cytotoxicity at 10 µM: 0.562% for the first, 7.94% for the second.

Compared with CCn1nc(C)c2ncnc(N(C)C)c21, CCn1c(C)nnc1SCCNc1cc(OC)ncn1 is higher in cytotoxicity at 10 µM: 3.18% for the first, 5.87% for the second.

First: CCc1noc(C2CCCCN2C(=O)c2ccoc2C)n1 (stereo not given)
Second: Cc1cccc2nc(C(=O)N3CCCC[C@]4(C)NC(=O)CC[C@H]34)cn12
The cytotoxicity at 10 µM of the first is higher: 12.5% for the first, -13.7% for the second.

Going from O=C(O)[C@H]1OCC(=O)N(Cc2cccc(Cl)c2)[C@@H]1c1ccccc1 to NC(=O)C1CN(C(=O)c2ccc(F)cc2)CCN1CCc1ccccc1 (stereo not given), the cytotoxicity at 10 µM falls from 7.35% to 2.77%.

Compared with CN(C)C(=O)CN1CCC2(CC1)C[C@@H](O)[C@H](c1ccccc1)NC2=O, CC(=O)CN1CCC2(CC1)c1ccccc1[C@@H](N1CCSCC1)[C@@H]2O is lower in cytotoxicity at 10 µM: -22.4% for the first, -27.1% for the second.

Compared with CCc1nnc(Nc2cccc(C3CCN(C(=O)CN(C)C)CC3)n2)s1, CCn1c(C2CCCN(C(=O)c3ccc[nH]3)C2)nn(CCN(C)C)c1=O (stereo not given) is higher in cytotoxicity at 10 µM: -39.1% for the first, 2.67% for the second.

First: O=C(O)C1(Cc2cc(-c3ccccc3F)no2)CCOCC1
Second: O=C(c1ccccc1N1CCOCC1)N1CCCC(n2ccnc2)C1 (stereo not given)
The cytotoxicity at 10 µM of the first is higher: -9.41% for the first, -10.7% for the second.

First: Cn1cccc1CNCC1CCCn2cc(C(C)(C)C)nc21 (stereo not given)
Second: Cc1cnn(C2CCCN(C(=O)c3cn4ccccc4n3)C2)c1 (stereo not given)
The cytotoxicity at 10 µM of the first is lower: -19.8% for the first, -6.35% for the second.

First: CCN(C(=O)Cc1ccc(NCc2ncc[nH]2)cc1)c1ccccc1
Second: CC(C)(C)NS(=O)(=O)c1ccccc1CNCc1ccccc1
The cytotoxicity at 10 µM of the first is higher: 6.43% for the first, 5.74% for the second.

Going from NC(=O)N1CCCC(C(=O)NCCOc2ccc3c(c2)OCO3)C1 (stereo not given) to CCOc1ncccc1NC(=O)N1CCCCCC1, the cytotoxicity at 10 µM rises from -102% to -6.36%.

Compared with Cc1cc(C(=O)Nc2ccc(-c3nnc(N(C)C)o3)cc2)oc1C, Cc1cc(NCc2cccc(C#N)c2)ccc1C(=O)N(C)C is higher in cytotoxicity at 10 µM: 0.11% for the first, 7.06% for the second.

First: Cc1cc(C(NC(=O)CNS(C)(=O)=O)C(C)C)c(C)s1 (stereo not given)
Second: Cc1ccc(C(=O)N2CCCC(CNS(=O)(=O)C(C)C)C2)cc1 (stereo not given)
The cytotoxicity at 10 µM of the first is higher: 5.2% for the first, -1.42% for the second.

First: Cc1cc(N2CCC(N(C)C(=O)c3cccs3)CC2)nc(C)n1
Second: Cc1nc(C)n(C2CCCN(C(=O)c3ccc(NC4CC4)nc3)C2)n1 (stereo not given)
The cytotoxicity at 10 µM of the first is higher: 6.74% for the first, -3.36% for the second.

Going from CCCNC(=O)CCC(=O)N1CCC(c2n[nH]c(C3CC3)n2)CC1 to CC(O)c1cn(CC2CCN(C(=O)CN3CCCC3=O)CC2)nn1 (stereo not given), the cytotoxicity at 10 µM rises from -3.82% to 2.31%.

First: CNC(=O)COc1cccc(CNCc2c(C)noc2C)c1
Second: CNC(=O)CCCNCc1c(C(C)C)nn(C)c1N(C)C
The cytotoxicity at 10 µM of the first is higher: -10.3% for the first, -12.7% for the second.

Compared with Cc1noc(CNC(=O)C(C)(C)NC(=O)OC(C)(C)C)n1, CN(C)CCCC(=O)NC1CC(C)(C)Cc2nc(C(C)(C)C)ncc21 (stereo not given) is higher in cytotoxicity at 10 µM: 13.9% for the first, 15.2% for the second.

First: CC(C)(NS(C)(=O)=O)c1nc(-c2ccncc2)no1
Second: c1cncc(-c2noc(C3CN(Cc4cccs4)C3)n2)c1
The cytotoxicity at 10 µM of the first is higher: 12.9% for the first, -6.87% for the second.

Going from Cc1nc(CN2C[C@@H]3CN(C(=O)c4ccncc4)C[C@@H]3C2)cs1 to COCC(=O)NCc1cc(=O)n2c(n1)CN(Cc1ccncc1)CCC2, the cytotoxicity at 10 µM rises from -108% to -99.9%.

Compared with CNC(=O)N1CC[C@@H]2CN(Cc3cccnc3)S(=O)(=O)[C@@H]2CC1, c1cnc2[nH]nc(C3CCN(Cc4ccsc4)CC3)c2c1 is lower in cytotoxicity at 10 µM: 4.4% for the first, -27.3% for the second.

First: COCCc1noc(-c2cn(Cc3ccc(OC)cc3)nn2)n1
Second: COc1ccc(C(=O)Nc2cc(CC(C)C)nn2C)cc1
The cytotoxicity at 10 µM of the first is higher: 5.07% for the first, -10.6% for the second.

First: CCc1ccc(CN2CCOC(Cc3cccc(F)c3)C2)nc1 (stereo not given)
Second: CN1CCNC(Cc2ccc(-c3ccncc3)cc2)C1=O (stereo not given)
The cytotoxicity at 10 µM of the first is higher: -2.33% for the first, -25.8% for the second.

First: CCCN1CCC(CC(=O)NCc2cc(C)nn2C)CC1
Second: Cc1cnn(C2CN(CC(=O)NCCc3ccsc3)C2)c1
The cytotoxicity at 10 µM of the first is lower: -12.4% for the first, -3.86% for the second.

First: CCc1ncc(C(=O)NCCN2CCNC2=O)cn1
Second: Cc1cnc(N2CC3(CCN(C(=O)c4cccnc4)C3)C2)nc1
The cytotoxicity at 10 µM of the first is lower: 0.069% for the first, 2.55% for the second.

First: CCc1ccc(S(=O)(=O)N2CC[C@@](O)(CCOC)[C@H](C)C2)cc1
Second: CCC(NC1CCCC1)c1ccc(S(C)(=O)=O)cc1 (stereo not given)
The cytotoxicity at 10 µM of the first is higher: 6.8% for the first, -3.37% for the second.

First: O=C(c1c[nH]c(=O)[nH]c1=O)N1CCCC(c2nccn2CC2CCC2)C1 (stereo not given)
Second: CC(=O)N(Cc1ncc(C(C)C)o1)C1CCN(Cc2ncc[nH]2)C1 (stereo not given)
The cytotoxicity at 10 µM of the first is higher: -3.67% for the first, -6.02% for the second.

Compared with Cc1nc2ccc(C(=O)N3CCN(CCO)[C@@H]4CS(=O)(=O)C[C@@H]43)cc2o1, CN1CCN(C(=O)c2cccc(CN3CCOCC3)c2)CC1 is higher in cytotoxicity at 10 µM: -1.32% for the first, 2.46% for the second.

First: CCc1ccc2nc(C)cc(C(=O)N[C@@H]3C[C@@H](CO)N(C)C3)c2c1
Second: COc1cc(C(=O)NS(=O)(=O)c2cccc(C#N)c2)cc(OC)c1C
The cytotoxicity at 10 µM of the first is higher: 2.35% for the first, -5.02% for the second.

Going from Cc1nc(N2CCCC2)nc(N2CCC(O)(C(=O)O)CC2)c1C to Cc1nc(C2CCCN2Cc2ccc(S(=O)(=O)N(C)C)o2)no1 (stereo not given), the cytotoxicity at 10 µM rises from -5.62% to -2.53%.

First: O=C(CN1CCOC1=O)N(Cc1ccccc1)Cc1nccs1
Second: c1ccc(CO[C@H]2CC[C@H]3[C@H]2OCCN3Cc2nccs2)nc1
The cytotoxicity at 10 µM of the first is lower: 0.84% for the first, 5.83% for the second.

Compared with Cc1ccc(OCCN2CCN(Cc3cnn(CCO)c3)CC2)cc1, COCCN1C[C@@H]2[C@@H](OC)CCN(Cc3ccco3)[C@@H]2C1 is higher in cytotoxicity at 10 µM: -2.4% for the first, 2.37% for the second.
